Data taken from ChEMBL document CHEMBL1122551, “Bis(m-nitrophenyl) and bis(p-nitrophenyl) esters and the phosphorodiamidate of thymidine 5'-phosphate as potential sources of intracellular thymidine 5'-phosphate in mouse cells in culture” (J Med Chem, 1984).

How the values were obtained:
[1] = Time for hydrolysis of half the starting material was studied at a temperature of 27 degrees celsius and aqueous 50 mM phosphate + 10 % p-dioxane (pH 7.6) as medium; assay type: ADME; details: phosphate buffer with 10% p-dioxane
How it was run: (§1)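 Hydrolysis in aqueous 50 mM potassium phosphate, pH 7.6, starting at 0.05 mM substrate. Nitrophenol release was followed spectrophotometrically at 400 nm. Half-life is the time for hydrolysis of half the starting material.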

[2] = Time for hydrolysis of half the starting material was studied at a temperature of 23 degrees celsius and aqueous 50 mM phosphate + 10 % p-dioxane (pH 7.6) as medium; assay type: ADME, Rattus norvegicus; details: phosphate buffer with 10% p-dioxane; how it was run: as §1
LM [3] = assay: Rate of incorporation of [3H]- into DNA fraction of mouse LM(TK-) cells after 19h of pre-incubation, expressed as cpm 1/(10e6 cells) 1/h; assay type: functional
How it was run: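 LM(TK-) thymidine-kinase-deficient mouse fibroblasts in DMEM with 10% FBS at 37 °C in 5% CO2. Cells were exposed to [methyl-3H]-labeled compound at 0.9 μM and 1 μCi/mL (0.5% EtOH) for 19 h. Acid-insoluble 3H was counted on CCl3CO2H-washed filters. Rate was expressed per 10^6 cells per hour, using Coulter counts.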

[4] = Time for hydrolysis of half the starting material was studied at a temperature of 37 degrees celsius and aqueous 50 mM phosphate (pH 6) as medium; assay type: ADME; details: phosphate buffer
How it was run: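 Stability in 50 mM potassium phosphate at pH 7.6 or 6.0, 37 °C, followed by paper electrophoresis for up to 72 h. Half-life is the time for hydrolysis of half the starting material.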

[5] = Time for hydrolysis of half the starting material was studied at a temperature of 37 degrees celsius and aqueous 50 mM phosphate + 10 % p-dioxane (pH 7.6) as medium(d=no hydrolysis after 72 h); assay type: ADME; details: phosphate buffer with 10% p-dioxane
[6] = Time for hydrolysis of half the starting material was studied at a temperature of 27 degrees celsius and aqueous 50 mM phosphate (pH 7.6) as medium.; assay type: ADME; details: phosphate buffer; how it was run: as §1
LM [7] = assay: Rate of incorporation of [3H]-into DNA fraction of mouse LM(TK-) cells after 2 hr of pre-incubation, expressed as cpm 1/(10e6 cells) 1/h; assay type: functional
How it was run: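 LM(TK⁻) mouse L fibroblasts (thymidine-kinase deficient) in DMEM with 10% FBS, 37 °C, 5% CO2. Seeded in 6-cm dishes and grown overnight. Medium replaced with 0.017 μM [1',2',5-³H]-2'-deoxycytidine at 1 μCi/mL, 0.5% EtOH, for 2 h. Cells trypsinized, filter-collected, washed with 5% CCl3CO2H and 70% ethanol, then scintillation-counted. Zero-time blanks taken; cells per dish counted by Coulter.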

For CCOP(=O)(Oc1ccc([N+](=O)[O-])cc1)Oc1ccc([N+](=O)[O-])cc1, the half-life [1] was 120 min.

Work on Cc1cn([C@H]2C[C@H](O)[C@@H](COP(=O)(Oc3cccc([N+](=O)[O-])c3)Oc3cccc([N+](=O)[O-])c3)O2)c(=O)[nH]c1=O yielded a half-life [2] of 285 min and an Activity (LM [3]) of 18.1.

With Cc1cn([C@H]2C[C@H](O)[C@@H](COP(N)(N)=O)O2)c(=O)[nH]c1=O the half-life [4] was over 3 days and the half-life [5] was over 3 days.

With Cc1cn([C@H]2C[C@H](O)[C@@H](COP(=O)(Oc3ccc([N+](=O)[O-])cc3)Oc3ccc([N+](=O)[O-])cc3)O2)c(=O)[nH]c1=O the half-life [6] was 49.8 min and the half-life [1] was 34.8 min.

For Cc1cn([C@H]2C[C@H](O)[C@@H](COP(=O)(O)Oc3cccc([N+](=O)[O-])c3)O2)c(=O)[nH]c1=O, the Activity (LM [3]) was 37.6.

With Nc1ccn([C@H]2C[C@H](O)[C@@H](CO)O2)c(=O)n1 [DOXECITINE] the Activity (LM [7]) was 21960.

In the case of Cc1cn([C@H]2C[C@H](O)[C@@H](CO)O2)c(=O)[nH]c1=O [DOXRIBTIMINE], the Activity (LM [3]) is reported as 53.
